Data taken from ChEMBL document CHEMBL4312029, “Structure-activity relationship studies and in vitro and in vivo anticancer activity of novel 3-aroyl-1,4-diarylpyrroles against solid tumors and hematological malignancies” (Eur J Med Chem, 2020).
The source made the active and inactive calls. The calls are words filed in the database; no cut-off is given here.

Legend:
U-87 MG = test: Cytotoxicity against human U87MG cells assessed as reduction in cell viability incubated for 48 hrs by MTS assay; assay type: functional, cell-based, U-87MG ATCC; conditions: for inhibition: U-87MG ATCC
Method in brief: (§1)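 Increasing concentrations applied to glioblastoma and neuroblastoma lines to give dose-response viability curves; cytotoxic IC50 from triplicate experiments. Incubation 48 h, except U343MG at 72 h.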

KBM5 [1] = test: Cytotoxicity against human KBM5 cells expressing IM-resistant Bcr/Abl T315I mutant assessed as reduction in cell viability incubated for 48 hrs by MTT assay; assay type: functional, cell-based; conditions: KBM5, 48 h
MCF7 = test: Cytotoxicity against human MCF7 cells assessed as reduction in cell growth incubated for 96 hrs by MTT assay; assay type: functional, cell-based; conditions: MCF7, 96 h
Method in brief: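 Growth inhibition of human breast carcinoma cells, reported as IC50; run in duplicate or triplicate.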

HT-29 = test: Cytotoxicity against human HT-29 cells assessed as reduction in cell viability incubated for 48 hrs by MTT assay; assay type: functional, cell-based; conditions: for IC50: HT-29, 48 h
T-24 [2] = test: Antitumor activity against human T24 cells xenografted in BALB/c nu/numouse assessed as increase in Bax expression in tumor tissue at 20 mg/kg, ip administered every 2 days for 40 days and measured on day 40 by immunofluorescence analysis; assay type: functional, organism-based
Method in brief: (§2)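 Nude mice bearing back tumors from injected T24 or ES-2 cells, treated versus saline controls. Tumors collected on Day 40 and marker expression in tumor tissue assessed by immunofluorescence staining.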

[3] = Cytotoxicity against IM resistant human LAMA84-r cells assessed as reduction in cell viability incubated for 48 hrs by MTT assay; assay type: functional, cell-based
T-24 [4] = test: Cytotoxicity against human T24 cells assessed as reduction in cell viability incubated for 48 hrs by MTT assay; assay type: functional, cell-based; conditions: T-24, 48 h
Homo sapiens [5] = test: Antitumor activity against human ES2 cells xenografted in BALB/c nu/nu mouse assessed as increase in caspase 3 expression in tumor tissue at 20 mg/kg, ip administered every 2 days for 40 days and measured on day 40 by immunofluorescence analysis; assay type: functional, organism-based; method in brief: as §2
Tubulin = test: Inhibition of tubulin polymerization (unknown origin) incubated for 15 mins followed by GTP addition and measured for 20 mins by spectrophotometry; assay type: protein-complex assay, Homo sapiens
Method in brief: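 Tubulin assembly assay with tubulin at 10 µM. IC50 for inhibition of polymerization; run in duplicate or triplicate.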

Tubulin (Homo sapiens) = Tubulin (Homo sapiens) (UniProt P68371+Q9H4B7+P0DPH7+P68366+Q13509+Q71U36+P04350+Q3ZCM7+P07437+P68363+Q9BQE3+Q6PEY2+Q13885+Q9BVA1+Q9BUF5); test: Inhibition of [3H]colchicine binding to tubulin (unknown origin) at 5 uM incubated for 10 mins by DEAE-cellulose filter method relative to control; assay type: protein-complex assay
SW-620 = test: Cytotoxicity against human SW620 cells assessed as reduction in cell viability incubated for 48 hrs by MTT assay; assay type: functional, cell-based; conditions: for IC50: SW-620, 48 h
[6] = (§3) Cytotoxicity against human U343MG cells assessed as reduction in cell viability incubated for 72 hrs by MTS assay; assay type: functional, cell-based; conditions: U-343MG; method in brief: as §1
Homo sapiens [7] = species on record: Homo sapiens; test: as §3; assay type: functional, cell-based; method in brief: as §1
[8] = Cytotoxicity against human SK-N-BE cells assessed as reduction in cell viability incubated for 48 hrs by MTT assay; assay type: functional, cell-based; method in brief: as §1
KU812 cell line = test: Cytotoxicity against human KU812 cells expressing IM- sensitive wild type Bcr/Abl assessed as reduction in cell viability incubated for 48 hrs by MTT assay; assay type: functional, cell-based; conditions: KU812, 48 h
T-24 [9] = test: Antitumor activity against human T24 cells xenografted in BALB/c nu/nu mouse assessed as reduction in Bcl2 expression in tumor tissue at 20 mg/kg, ip administered every 2 days for 40 days and measured on day 40 by immunofluorescence analysis; assay type: functional, organism-based; method in brief: as §2
Homo sapiens [10] = test: Antitumor activity against human ES2 cells xenografted in BALB/c nu/nu mouse assessed as reduction in tumor volume at 20 mg/kg, ip administered every 2 days for 40 days and measured on day 40; assay type: functional, organism-based
Method in brief: (§4)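 T24 or ES-2 cells injected on the backs of nude mice; saline-treated control group. Mice euthanized on Day 40, tumors excised, and tumor volume and weight measured.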

T-24 [11] = test: Antitumor activity against human T24 cells xenografted in BALB/c nu/nu mouse assessed as reduction in CD31 expression in tumor tissue at 20 mg/kg, ip administered every 2 days for 40 days and measured on day 40 by immunofluorescence analysis; assay type: functional, organism-based; method in brief: as §2
[12] = Cytotoxicity against human SK-N-BE(2)C cells assessed as reduction in cell viability incubated for 48 hrs by MTT assay; assay type: functional, cell-based; method in brief: as §1
KBM5 [13] = test: Cytotoxicity against human KBM5 cells expressing IM- sensitive wild type Bcr/Abl assessed as reduction in cell viability incubated for 48 hrs by MTT assay; assay type: functional, cell-based; conditions: KBM5, 48 h
Homo sapiens [14] = test: Antitumor activity against human ES2 cells xenografted in BALB/c nu/nu mouse assessed as reduction in Bcl2 expression in tumor tissue at 20 mg/kg, ip administered every 2 days for 40 days and measured on day 40 by immunofluorescence analysis; assay type: functional, organism-based; method in brief: as §2
Homo sapiens [15] = test: Antitumor activity against human ES2 cells xenografted in BALB/c nu/nu mouse assessed as reduction in Ki67 expression in tumor tissue at 20 mg/kg, ip administered every 2 days for 40 days and measured on day 40 by immunofluorescence analysis; assay type: functional, organism-based; method in brief: as §2
Homo sapiens [16] = test: Antitumor activity against human ES2 cells xenografted in BALB/c nu/nu mouse assessed as increase in Bax expression in tumor tissue at 20 mg/kg, ip administered every 2 days for 40 days and measured on day 40 by immunofluorescence analysis; assay type: functional, organism-based; method in brief: as §2
SW480 = test: Cytotoxicity against human SW480 cells assessed as reduction in cell viability incubated for 48 hrs by MTT assay; assay type: functional, cell-based; conditions: for IC50: SW480, 48 h
HCT-116 = test: Cytotoxicity against human HCT116 cells assessed as reduction in cell viability incubated for 48 hrs by MTT assay; assay type: functional, cell-based; conditions: for IC50: HCT-116, 48 h
Homo sapiens [17] = test: Antitumor activity against human ES2 cells xenografted in BALB/c nu/nu mouse assessed as reduction in tumor weight at 20 mg/kg, ip administered every 2 days for 40 days and measured on day 40; assay type: functional, organism-based; method in brief: as §4
Homo sapiens [18] = test: Antitumor activity against human ES2 cells xenografted in BALB/c nu/nu mouse assessed as reduction in CD31 expression in tumor tissue at 20 mg/kg, ip administered every 2 days for 40 days and measured on day 40 by immunofluorescence analysis; assay type: functional, organism-based; method in brief: as §2
Homo sapiens [19] = test: Antitumor activity against human ES2 cells xenografted in BALB/c nu/nu mouse assessed as increase in caspase 9 expression in tumor tissue at 20 mg/kg, ip administered every 2 days for 40 days and measured on day 40 by immunofluorescence analysis; assay type: functional, organism-based; method in brief: as §2
T-24 [20] = test: Antitumor activity against human T24 cells xenografted in BALB/c nu/nu mouse assessed as reduction in tumor weight at 20 mg/kg, ip administered every 2 days for 40 days and measured on day 40; assay type: functional, organism-based; method in brief: as §4
T98G = test: Cytotoxicity against human T98G cells assessed as reduction in cell viability incubated for 48 hrs by MTS assay; assay type: functional, cell-based; method in brief: as §1
T-24 [21] = test: Antitumor activity against human T24 cells xenografted in BALB/c nu/nu mouse assessed as reduction in Ki67 expression in tumor tissue at 20 mg/kg, […] days for 40 days and measured on day 40 by immunofluorescence analysis; assay type: functional, organism-based; method in brief: as §2
T-24 [22] = test: Antitumor activity against human T24 cells xenografted in BALB/c nu/nu mouse assessed as reduction in tumor volume at 20 mg/kg, ip administered every 2 days for 40 days and measured on day 40; assay type: functional, organism-based; method in brief: as §4
T-24 [23] = test: Antitumor activity against human T24 cells xenografted in BALB/c nu/nu mouse assessed as increase in caspase 9 expression in tumor tissue at 20 mg/kg, ip administered every 2 days for 40 days and measured on day 40 by immunofluorescence analysis; assay type: functional, organism-based; method in brief: as §2
PBMC = test: Cytotoxicity against human PBMC assessed as cell viability by MTT assay; assay type: cell-based
T-24 [24] = test: Antitumor activity against human T24 cells xenografted in BALB/c nu/nu mouse assessed as increase in caspase 3 expression in tumor tissue at 20 mg/kg, ip administered every 2 days for 40 days and measured on day 40 by immunofluorescence analysis; assay type: functional, organism-based; method in brief: as §2
[25] = Cytotoxicity against human LAMA84-s cells expressing IM-sensitive wild type Bcr/Abl assessed as reduction in cell viability incubated for 48 hrs by MTT assay; assay type: functional, cell-based
KBM5 [26] = test: Induction of apoptotic cell death in human KBM5 cells expressing IM-sensitive wild type Bcr/Abl at 10 nM incubated for 48 hrs by Annexin V-staining based flow cytometry; assay type: functional
Method in brief: (§5)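 KBM5-WT and KBM5-T315I cells exposed 48 h to 10 nM test compound alone or combined with 10 nM nilotinib (nilotinib alone as comparator). Apoptotic cells quantified by annexin V staining and flow cytometry; triplicate.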

KBM5 [27] = test: Induction of apoptotic cell death in human KBM5 cells expressing IM-resistant Bcr/Abl T315I mutant at 10 nM incubated for 48 hrs by Annexin V-staining based flow cytometry; assay type: functional; method in brief: as §5

COc1cc(C(=O)c2cn(-c3cccc(N)c3)cc2-c2ccc(N)cc2)cc(OC)c1OC
Emax (U-87 MG): 32% | IC50 (U-87 MG): 30.9 to 31 nM | inhibition (U-87 MG): Dose-dependent effect | IC50 (KBM5 [1]): 16 nM | IC50 (MCF7): 14 nM | inhibition (HT-29): Dose-dependent effect | IC50 (HT-29): 51 nM | Activity (T-24 [2]): Active | IC50 [3]: 12 nM | IC50 (T-24 [4]): 12 nM | Activity (Homo sapiens [5]): Active | IC50 (Tubulin): 470 nM | inhibition (Tubulin (Homo sapiens)): 92% | inhibition (SW-620): Dose-dependent effect | IC50 (SW-620): 28 nM | Emax [6]: 36.3% | IC50 [6]: 11.9 to 12 nM | inhibition (Homo sapiens [7]): Dose-dependent effect | IC50 [8]: 221 nM | IC50 (KU812 cell line): 8 nM | inhibition (T-24 [9]): Active | inhibition (Homo sapiens [10]): Active | inhibition (T-24 [11]): Active | IC50 [12]: 56 nM | IC50 (KBM5 [13]): 14 nM | inhibition (Homo sapiens [14]): Active | inhibition (Homo sapiens [15]): Active | Activity (Homo sapiens [16]): Active | inhibition (SW480): Dose-dependent effect | IC50 (SW480): 48 nM | inhibition (HCT-116): Dose-dependent effect | IC50 (HCT-116): 27 nM | inhibition (Homo sapiens [17]): Active | inhibition (Homo sapiens [18]): Active | Activity (Homo sapiens [19]): Active | inhibition (T-24 [20]): Active | Emax (T98G): 41.3% | IC50 (T98G): 36.6 to 37 nM | inhibition (T98G): Dose-dependent effect | inhibition (T-24 [21]): Active | inhibition (T-24 [22]): Active | Activity (T-24 [23]): Active | Activity (PBMC): Non-Toxic | Activity (T-24 [24]): Active | IC50 [25]: 10 nM

Cc1cn(-c2cc(NC(=O)c3ccc(C)c(Nc4nccc(-c5cccnc5)n4)c3)cc(C(F)(F)F)c2)cn1 [NILOTINIB]
IC50 (KBM5 [1]): 2420 nM | IC50 [3]: 126 nM | IC50 (KU812 cell line): 10 nM | Activity (KBM5 [26]): Active | Activity (KBM5 [27]): Active | IC50 (KBM5 [13]): 12 nM | IC50 [25]: 11 nM

COc1cc(C(=O)c2cn(-c3cccc(N)c3)cc2-c2ccccc2[N+](=O)[O-])cc(OC)c1OC
Emax (U-87 MG): 32.4% | IC50 (U-87 MG): 29.9 to 30 nM | inhibition (U-87 MG): Dose-dependent effect | IC50 (KBM5 [1]): 21 nM | IC50 (MCF7): 14 nM | inhibition (HT-29): Dose-dependent effect | IC50 (HT-29): 51 nM | IC50 [3]: 20 nM | IC50 (T-24 [4]): 12 nM | IC50 (Tubulin): 710 nM | inhibition (Tubulin (Homo sapiens)): 82% | inhibition (SW-620): Dose-dependent effect | IC50 (SW-620): 38 nM | Emax [6]: 35.3% | IC50 [6]: 30 to 30.2 nM | inhibition (Homo sapiens [7]): Dose-dependent effect | IC50 [8]: 311 nM | IC50 (KU812 cell line): 16 nM | IC50 [12]: 132 nM | IC50 (KBM5 [13]): 15 nM | inhibition (SW480): Dose-dependent effect | IC50 (SW480): 164 nM | inhibition (HCT-116): Dose-dependent effect | IC50 (HCT-116): 44 nM | Emax (T98G): 26.7% | IC50 (T98G): 34.6 to 35 nM | inhibition (T98G): Dose-dependent effect | Activity (PBMC): Non-Toxic | IC50 [25]: 18 nM
